Changes are numbered by the printed parent chain. The source made the active and inactive calls. The rule behind the calls is not given here.
How the values were obtained:
[1] = test system: Mycobacterium tuberculosis variant bovis BCG; assay: Antibacterial activity against Mycobacterium bovis BCG Pasteur infected in mouse J774A.1 cells assessed as reduction in bacterial burden at 0.3 ug/ml after 72 hrs post infection relative to control; type: functional; design: scale not given: the % may be the effect or the level left
Procedure, shortened: (§1)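 J774A.1 mouse macrophages in DMEM with 10% heat-inactivated FBS, seeded at 2 × 10^3/well overnight. Pretreated with inhibitor in DMSO or DMSO alone, then infected with BCG Pasteur at MOI 10:1 for 4 h and washed (time 0). Medium and inhibitor renewed at 24 h. Cells lysed in 0.05% Tween 80 at 72 h; CFU counted on 7H10 after 3 weeks. Triplicate, ≥3 experiments.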

[2] = test system: Mycobacterium tuberculosis variant bovis BCG; assay: Antibacterial activity against Mycobacterium bovis BCG Pasteur assessed as reduction in extracellular growth at 80 uM; type: functional, organism-based
[3] = molecular target: T1, Phosphotyrosine protein phosphatase ptpB (Mycobacterium bovis (strain BCG / Pasteur 1173P2)) (UniProt A0A0H3M0T0); assay: Inhibition of Mycobacterium bovis BCG Pasteur ptpB infected in mouse J774A.1 cells assessed as reduction in intracellular bacterial burden at 5 uM after 72 hrs post infection in presence of isoniazid; type: cell-based; details: Mycobacterium tuberculosis variant bovis BCG; procedure, shortened: as §1
T1 sequence (whole entry): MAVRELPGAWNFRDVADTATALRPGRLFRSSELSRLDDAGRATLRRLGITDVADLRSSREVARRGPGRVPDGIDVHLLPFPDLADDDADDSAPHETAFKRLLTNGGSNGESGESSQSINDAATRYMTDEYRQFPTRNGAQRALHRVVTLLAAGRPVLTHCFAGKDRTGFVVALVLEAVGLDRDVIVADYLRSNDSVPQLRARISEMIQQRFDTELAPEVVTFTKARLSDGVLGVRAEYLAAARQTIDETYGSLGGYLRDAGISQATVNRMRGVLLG

[4] = molecular target: T2, Phosphotyrosine protein phosphatase (Mycobacterium tuberculosis) (UniProt A0A045ISB3); assay: Inhibition of multi-drug resistant Mycobacterium tuberculosis Beijing-W_565 ptpB infected in human THP1 cells assessed as reduction in intracellular bacterial burden at 20 to 100 uM after 72 hrs post infection relative to DMSO-treated control; type: cell-based
T2 sequence (whole entry): T1 sequence (whole entry) with G105D
Procedure, shortened: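 PMA-differentiated THP1 cells (1 × 10^6/well) in RPMI with 10% FBS. Inhibitor (0, 20 or 80 μM in DMSO) added, then infected with thawed M. tuberculosis at MOI 1:1 for 3 h and washed 4 times. Medium and inhibitor renewed at 24 h. Cells lysed in 0.05% SDS at 72 h; CFU plated in duplicate and counted after 3 weeks. Triplicate.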

[5] = molecular target: T1, Phosphotyrosine protein phosphatase ptpB (Mycobacterium bovis (strain BCG / Pasteur 1173P2)); assay: Inhibition of Mycobacterium bovis BCG Pasteur ptpB infected in mouse J774A.1 cells assessed as reduction in intracellular bacterial burden up to 500 uM after 72 hrs post infection relative to treated-DMSO control; type: cell-based; details: Mycobacterium tuberculosis variant bovis BCG; procedure, shortened: as §1
[6] = molecular target: T1, Phosphotyrosine protein phosphatase ptpB (Mycobacterium bovis (strain BCG / Pasteur 1173P2)); assay: Inhibition of Mycobacterium bovis BCG Pasteur ptpB infected in mouse J774A.1 cells assessed as reduction in intracellular bacterial burden at 5 uM after 72 hrs post infection in presence of rifampicin; type: cell-based; details: Mycobacterium tuberculosis variant bovis BCG; procedure, shortened: as §1
[7] = molecular target: T1, Phosphotyrosine protein phosphatase ptpB (Mycobacterium bovis (strain BCG / Pasteur 1173P2)); assay: Inhibition of Mycobacterium bovis BCG Pasteur ptpB infected in mouse J774A.1 cells assessed as reduction in intracellular bacterial burden at 80 uM after 72 hrs post infection; type: cell-based; details: Mycobacterium tuberculosis variant bovis BCG; procedure, shortened: as §1
[8] = molecular target: T1, Phosphotyrosine protein phosphatase ptpB (Mycobacterium bovis (strain BCG / Pasteur 1173P2)); assay: Inhibition of Mycobacterium bovis BCG Pasteur ptpB infected in mouse J774A.1 cells assessed as reduction in intracellular bacterial burden at 10 to 120 uM after 72 hrs post infection relative to DMSO-treated control; type: cell-based; details: Mycobacterium tuberculosis variant bovis BCG; procedure, shortened: as §1
[9] = molecular target: T1, Phosphotyrosine protein phosphatase ptpB (Mycobacterium bovis (strain BCG / Pasteur 1173P2)); assay: Inhibition of Mycobacterium bovis BCG Pasteur ptpB infected in mouse J774A.1 cells assessed as reduction in intracellular bacterial burden at 10 to 120 uM after 24 hrs post infection; type: cell-based; details: Mycobacterium tuberculosis variant bovis BCG; procedure, shortened: as §1
[10] = molecular target: T2, Phosphotyrosine protein phosphatase (Mycobacterium tuberculosis); assay: Inhibition of multi-drug resistant Mycobacterium tuberculosis Beijing-W_565 ptpB infected in human THP1 cells assessed as reduction in intracellular bacterial burden at 20 to 80 uM after 72 hrs post infection relative to DMSO-treated control; type: cell-based
Procedure, shortened: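 THP1 cells (1 × 10^6/well) were PMA-treated overnight. Inhibitor (20 or 80 μM, in DMSO) was added in RPMI with 10% FBS before infection with thawed bacteria at MOI 1:1. Washed four times after 3 h; inhibitor re-added at 24 h. At 72 h, cells lysed in 0.05% SDS and CFU plated (duplicate 10-fold dilutions, 7H10, 3 weeks); triplicates.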

[11] = test system: Mycobacterium tuberculosis variant bovis BCG; assay: Antibacterial activity against Mycobacterium bovis BCG Pasteur infected in mouse J774A.1 cells assessed as reduction in bacterial burden at 0.1 ug/ml after 72 hrs post infection relative to control; type: functional; design: scale not given: the % may be the effect or the level left; procedure, shortened: as §1

| SMILES | inhibition [7] | inhibition [8] [%] | inhibition [9] | further results |
| --- | --- | --- | --- | --- |
| CO[C@H]1/C=C/O[C@@]2(C)Oc3c(C)c(O)c4c(O)c(c(/C=N/N5CCN(C)CC5)c(O)c4c3C2=O)NC(=O)/C(C)=C\C=C\[C@H](C)[C@H](O)[C@@H](C)[C@@H](O)[C@@H](C)[C@H](OC(C)=O)[C@@H]1C [RIFAMPIN] |  |  |  | Activity [1]: <25% |
| Cc1onc(C(=O)O)c1-c1cccc(-c2cc(Cl)c(O)c(Cl)c2)c1 |  |  |  | Activity [2]: inactive; inhibition [3]: > 93%; inhibition [4]: < 74%; inhibition [5]: < 84%; inhibition [6]: > 93% |
| O=C(O)c1noc(-c2ccccc2)c1-c1cccc(-c2ccc(O)c(F)c2)c1 | Active | 81 to 87 | Active |  |
| O=C(O)c1noc(-c2ccccc2)c1-c1cccc(-c2ccc(O)c(Cl)c2)c1 | Active | 81 to 87 | Active |  |
| COC(=O)c1c(O)cccc1OC/C=C/c1cccc(-c2cc(C(=O)O)no2)c1 [ISOXAZOLECARBOXYLIC ACID] |  |  |  | inhibition [10]: Active |
| O=C(O)c1noc(-c2ccccc2)c1-c1cccc(-c2ccc(O)cc2)c1 | Active | 81 to 87 | Active |  |
| NNC(=O)c1ccncc1 [ISONIAZID] |  |  |  | Activity [11]: <25% |
| O=C(O)c1noc(-c2ccccc2)c1-c1cccc(-c2cc(Cl)c(O)c(Cl)c2)c1 |  | 81 to 87 | Active |  |
| O=C(O)c1noc(-c2ccccc2)c1-c1cccc(-c2cc(Cl)c(O)c([N+](=O)[O-])c2)c1 | Active | 81 to 87 | Active |  |

— ChEMBL document CHEMBL4196176, “Structure-Based Design of MptpB Inhibitors That Reduce Multidrug-Resistant Mycobacterium tuberculosis Survival and Infection Burden in Vivo” (J Med Chem, 2018)
